Reference: ChEMBL document CHEMBL1151786, “Triphenylmethylamides (TPMAs): Structure-activity relationship of compounds that induce apoptosis in melanoma cells” (Bioorg Med Chem Lett, 2008)
pIC50: −log10 of the molar value. In brackets after ≈: the same amount, converted by molar mass. Activity calls are given as the source filed them. No cut-off for these calls is given here.

How the values were obtained:
[1] = test system: SK-MEL-5; assay: Growth inhibition of human SK-MEL-5 cells after 72 hrs by SRB assay; format: functional, cell-based; conditions: SK-MEL-5, 72 h
Procedure, shortened: (§1)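 Melanoma cells were exposed to a range of compound concentrations for 72 h. Growth inhibition was read as biomass by sulforhodamine B staining. IC50 is the average of three separate occasions, given with standard deviation, from dose–response curves.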

[2] = test system: UACC-62; assay: Growth inhibition of human UACC62 cells after 72 hrs by SRB assay; format: functional, cell-based; conditions: UACC-62, 72 h; procedure, shortened: as §1
[3] = test system: HL-60; assay: Cell cycle arrest in human HL60 cells assessed as accumulation at G1 phase at 20 uM after 6 hrs by flow cytometry using propidium iodide staining; format: functional, cell-based
Procedure, shortened: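 HL-60 cells were treated for 6 h with 20 µM compound or with vehicle alone. They were then stained with propidium iodide and analysed by flow cytometry for the percentage of cells in G0/G1, S and G2/M.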

[4] = test system: HL-60; assay: Antiproliferative activity against human HL60 cells after 72 hrs by SRB assay; format: functional, cell-based; conditions: HL-60, 72 h
Procedure, shortened: (§2)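 Cancer cell lines were incubated with compound for 72 h. Growth or viability was measured by a method given in the supporting information. IC50 values are averages with standard deviations from three independent experiments.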

[5] = test system: PC-12; assay: Antiproliferative activity against rat PC12 cells after 72 hrs by SRB assay; format: functional, cell-based; conditions: PC-12, 72 h; procedure, shortened: as §2
[6] = test system: U-937; assay: Antiproliferative activity against human U937 cells after 72 hrs by SRB assay; format: functional, cell-based; conditions: U-937, 72 h; procedure, shortened: as §2
[7] = Aqueous solubility in phosphate-buffered saline at pH 7.4; format: physicochemical; conditions: read-out: Stability
[8] = test system: MCF7; assay: Antiproliferative activity against human MCF7 cells after 72 hrs by SRB assay; format: functional, cell-based; conditions: MCF7, 72 h; procedure, shortened: as §2
[9] = test system: U-937; assay: Induction of late apoptosis in human U937 cells at 100 uM after 48 hrs by flow cytometry using FITC-conjugated annexin V and propidium iodide staining relative to control; format: functional
Procedure, shortened: (§3)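 U-937 cells were exposed for 48 h to 100 µM compound or to vehicle. Cells were stained with FITC-conjugated Annexin V to detect phosphatidylserine externalization and with propidium iodide to test membrane integrity, then quantified by flow cytometry. Quadrants were scored, with Annexin V-positive/propidium iodide-negative taken as early apoptotic.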

[10] = test system: U-937; assay: Induction of apoptosis in human U937 cells assessed as nonviable necrotic cells at 100 uM after 48 hrs by flow cytometry using FITC-conjugated annexin V and propidium iodide staining relative to control; format: functional; procedure, shortened: as §3
[11] = test system: U-937; assay: Induction of early apoptosis in human U937 cells at 100 uM after 48 hrs by flow cytometry using FITC-conjugated annexin V and propidium iodide staining relative to control; format: functional; procedure, shortened: as §3
[12] = test system: U-937; assay: Induction of apoptosis in human U937 cells assessed as viable cells at 100 uM after 48 hrs by flow cytometry using FITC-conjugated annexin V and propidium iodide staining relative to control; format: functional; conditions: U-937, 48 h, read-out: Activity; procedure, shortened: as §3

SMILES | pIC50 [1] | pIC50 [2] | further results
O=C(NCCc1ccccc1)C1(c2ccccc2)c2ccccc2-c2ccccc21 | 4.70 | 4.70 | 
COC(=O)[C@@H](Cc1ccccc1)NC(=O)C(c1ccccc1)(c1ccccc1)c1cccs1 | 4.92 | 4.68 | 
O=C(CC(c1ccccc1)(c1ccccc1)c1ccccc1)NCCc1ccccc1 | 4.77 | 4.30 | 
COC(=O)[C@@H](Cc1ccccc1)NC(=O)C(c1ccccc1)(c1ccccc1)c1ccccc1 | 5.24 | 4.85 | Activity [3]: Active; pIC50 [4]: 5.14; pIC50 [5]: 4.80; pIC50 [6]: 5.14; solubility [7]: 20 µM (≈ 8.99 µg/mL); pIC50 [8]: 5.10
COC(=O)[C@@H](Cc1ccccc1)NC(=O)CCC(c1ccccc1)(c1ccccc1)c1ccccc1 | 5.60 | 4.40 | pIC50 [4]: 5.22; pIC50 [5]: 4.13; pIC50 [6]: 5.17; pIC50 [8]: 5.21
O=C(NCCc1ccccc1)C(c1ccccc1)(c1ccccc1)c1ccc(O)c(O)c1 | 5.38 | 5.68 | Activity [3]: Active; pIC50 [4]: 5.21; pIC50 [5]: 4.07; pIC50 [6]: 5.23; Activity [9]: 58.56%; Activity [10]: 12.79%; solubility [7]: 80 µM (≈ 33.9 µg/mL); Activity [11]: 23.17%; pIC50 [8]: 5.09; viability at 100 µM [12]: 5.48%
COC(=O)[C@@H](Cc1ccccc1)NC(=O)C(c1ccccc1)(c1ccccc1)c1ccc(OC)cc1 | 5.21 | 4.57 | 
O=C(NCCc1ccccc1)C(c1ccccc1)(c1ccc(O)cc1)c1ccc(O)cc1 | 5.07 | 4.33 | 
COc1ccc(C(C(=O)NCCc2ccccc2)(c2ccccc2)c2ccc(OC)cc2)cc1 | 4.85 | 4.70 | Activity [3]: Active
COc1ccc(C(C(=O)NCCc2ccccc2)(c2ccccc2)c2ccccc2)cc1 | 4.54 | 4.89 | Activity [3]: Active
O=C(NCCc1ccccc1)C(c1ccc(O)cc1)(c1ccc(O)cc1)c1ccc(O)cc1 | 4.44 | 4.15 | 
COC(=O)[C@@H](Cc1ccccc1)NC(=O)C(c1ccc(O)cc1)(c1ccc(O)cc1)c1ccc(O)cc1 | 4.89 | 4.57 | 
COc1ccc(C(C(=O)NCCc2ccccc2)(c2ccc(OC)cc2)c2ccc(OC)cc2)cc1 | 4.70 | < 4.00 | 
O=C(NCCc1ccccc1)C(c1ccccc1)(c1ccccc1)c1ccccc1 | 5.24 | 5.08 | Activity [3]: Active; pIC50 [4]: 5.11; pIC50 [5]: 4.51; pIC50 [6]: 5.02; pIC50 [8]: 5.15
COC(=O)[C@@H](Cc1ccccc1)NC(=O)CC(c1ccccc1)(c1ccccc1)c1ccccc1 | 5.29 | < 4.00 | 
O=C(CCCC(c1ccccc1)(c1ccccc1)c1ccccc1)NCCc1ccccc1 | 5.27 | 4.59 | Activity [3]: Active
COC(=O)[C@@H](Cc1ccccc1)NC(=O)C(c1ccc(OC)cc1)(c1ccc(OC)cc1)c1ccc(OC)cc1 | 4.31 | < 4.00 | 
O=C(CCC(c1ccccc1)(c1ccccc1)c1ccccc1)NCCc1ccccc1 | 5.26 | 4.30 | 
COC(=O)[C@@H](Cc1ccccc1)NC(=O)CCCC(c1ccccc1)(c1ccccc1)c1ccccc1 | 5.24 | 4.35 | 
COC(=O)[C@@H](Cc1ccccc1)NC(=O)C1(c2ccccc2)c2ccccc2-c2ccccc21 | 4.64 | 4.57 | 
O=C(NCCc1ccccc1)C(c1ccccc1)(c1ccccc1)c1cccs1 | 5.05 | 4.89 | 
O=C(NCCc1ccccc1)C(c1ccccc1)(c1ccccc1)c1ccc(O)cc1 | 5.09 | 4.89 | 
COC(=O)[C@@H](Cc1ccccc1)NC(=O)C(c1ccccc1)(c1ccc(OC)cc1)c1ccc(OC)cc1 | 4.62 | < 4.00 | 
COC(=O)[C@@H](Cc1ccccc1)NC(=O)C(c1ccccc1)(c1ccc(O)cc1)c1ccc(O)cc1 | 5.17 | 4.70 | 
COC(=O)[C@@H](Cc1ccccc1)NC(=O)C(c1ccccc1)(c1ccccc1)c1ccc(O)cc1 | 5.09 | 4.68 | 
